From ChEMBL document CHEMBL1221219, “Selective blockade of 2-arachidonoylglycerol hydrolysis produces cannabinoid behavioral effects” (Nat Chem Biol, 2009)
Activity calls are given as the source filed them. The rule behind the calls is not given here.

What was measured:
[1] = target: T1, Diacylglycerol lipase-beta (Homo sapiens) (UniProt Q8NCG7); assay: Inhibition of recombinant DAGLbeta expressed in HEK293 cells assessed as hydrolysis of 1-stearoyl-2-arachidonoyl-glycerol to 2-AG at 25 uM after 30 mins by LC-MS method; type: cell-based
T1 sequence (whole entry): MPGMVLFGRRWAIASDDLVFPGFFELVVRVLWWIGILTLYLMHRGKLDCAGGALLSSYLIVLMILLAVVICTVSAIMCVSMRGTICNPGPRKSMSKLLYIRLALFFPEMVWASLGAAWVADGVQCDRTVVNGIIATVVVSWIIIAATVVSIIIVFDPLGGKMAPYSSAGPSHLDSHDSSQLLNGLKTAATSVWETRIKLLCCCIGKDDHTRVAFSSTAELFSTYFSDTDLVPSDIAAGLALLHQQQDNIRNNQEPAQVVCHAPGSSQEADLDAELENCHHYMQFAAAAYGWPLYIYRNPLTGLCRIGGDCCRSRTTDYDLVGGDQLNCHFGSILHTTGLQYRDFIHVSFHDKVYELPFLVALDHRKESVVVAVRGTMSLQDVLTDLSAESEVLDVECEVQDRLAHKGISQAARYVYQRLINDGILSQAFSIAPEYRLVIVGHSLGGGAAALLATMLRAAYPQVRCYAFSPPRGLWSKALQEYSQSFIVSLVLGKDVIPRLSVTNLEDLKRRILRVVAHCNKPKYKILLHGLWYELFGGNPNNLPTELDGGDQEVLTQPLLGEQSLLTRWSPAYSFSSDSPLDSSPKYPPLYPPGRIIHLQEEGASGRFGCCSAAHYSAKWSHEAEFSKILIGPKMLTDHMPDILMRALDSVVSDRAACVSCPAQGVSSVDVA

Mus musculus [2] = assay: Inhibition of ABHD3 in C57B1/6J mouse brain membrane at 16 mg/kg, ip after 4 hrs by competitive activity-based protein profiling-MudPIT method; type: functional, organism-based; parameters: dose 16 mg/kg
How it was run: (§1)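 Mice were dosed 16 mg kg^-1 i.p. or vehicle and killed at 4 h. Brain membrane proteomes were labelled with FP-biotin, avidin-enriched, trypsin-digested on bead, analysed by multidimensional LC-MS and identified by SEQUEST.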

Mus musculus [3] = assay: Inhibition of LPL1 in C57B1/6J mouse brain membrane at 16 mg/kg, ip after 4 hrs by competitive activity-based protein profiling-MudPIT method; type: functional, organism-based; parameters: dose 16 mg/kg
How it was run: (§2)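 After i.p. dosing in 4:1 PEG300:Tween80, male C57Bl/6J mice were killed at 4 h. Brain membrane proteomes from treated and vehicle mice were labelled with FP-biotin. Labelled proteins were enriched on avidin, digested on-bead with trypsin and analysed by multidimensional LC-MS. Proteins were identified by SEQUEST, and dosed samples were compared with vehicle.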

Mus musculus [4] = assay: Inhibition of PRCP in C57B1/6J mouse brain membrane at 16 mg/kg, ip after 4 hrs by competitive activity-based protein profiling-MudPIT method; type: functional, organism-based; parameters: dose 16 mg/kg; how it was run: as §2
Mus musculus [5] = assay: Inhibition of APT2 in C57B1/6J mouse brain membrane at 16 mg/kg, ip after 4 hrs by competitive activity-based protein profiling-MudPIT method; type: functional, organism-based; parameters: dose 16 mg/kg; how it was run: as §1
Mus musculus [6] = assay: Inhibition of PAFAH-1Bb in C57B1/6J mouse brain membrane at 16 mg/kg, ip after 4 hrs by competitive activity-based protein profiling-MudPIT method; type: functional, organism-based; parameters: dose 16 mg/kg; how it was run: as §2
Mus musculus [7] = assay: Change in free fatty acid level in C57B1/6J mouse brain at 16 mg/kg, ip by LC-MS; type: functional, organism-based; parameters: dose 16 mg/kg
How it was run: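 Mice received 16 mg kg^-1 i.p. in 4:1 PEG300:Tween80 and were killed at 0.5, 1, 2, 4, 8 and 24 h. Brain lipids, including N-acylethanolamines, MAGs, free fatty acids and arachidonic acid, were measured by LC-MS.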

Mus musculus [8] = assay: Induction of hypothermia in C57B1/6J mouse at 16 mg/kg, ip pretreated with rimonabant; type: functional, organism-based; parameters: dose 16 mg/kg
How it was run: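 Male C57Bl/6J mice, 6-8 weeks, 20-26 g, given 16 mg kg^-1 i.p. in 4:1 v/v PEG300:Tween80 at 4 μl g^-1; vehicle controls received PEG300:Tween80 alone. Cannabinoid effects were scored in the tetrad test.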

Mus musculus [9] = assay: Inhibition of FAAH in C57B1/6J mouse brain membrane assessed as elevated level of N-acylethanolamine at 10 mg/kg, ip by competitive activity-based protein profiling method; type: functional, organism-based; parameters: dose 10 mg/kg
[10] = target: T2, Monoacylglycerol lipase ABHD6 (Mus musculus) (UniProt Q8R2Y0); assay: Inhibition of ABHD6 in C57B1/6J mouse brain membrane at 10 uM after 30 mins by competitive activity-based protein profiling method; type: cell membranes
T2 sequence (whole entry): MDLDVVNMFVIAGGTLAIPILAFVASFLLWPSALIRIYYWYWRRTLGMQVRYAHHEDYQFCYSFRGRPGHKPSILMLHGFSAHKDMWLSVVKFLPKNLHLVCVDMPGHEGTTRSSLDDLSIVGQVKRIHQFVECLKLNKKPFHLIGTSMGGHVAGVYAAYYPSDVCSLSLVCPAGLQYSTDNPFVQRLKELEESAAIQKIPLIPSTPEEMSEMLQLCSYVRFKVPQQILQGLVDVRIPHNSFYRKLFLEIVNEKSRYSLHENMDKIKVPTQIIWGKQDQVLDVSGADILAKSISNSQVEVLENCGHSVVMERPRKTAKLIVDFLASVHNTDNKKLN
How it was run: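 Mouse brain membrane proteome at 1 mg ml^-1 in PBS was preincubated with inhibitor (1 nM-10 μM) for 30 min at 37°C. FP-rhodamine was then added at 2 μM final for 30 min at room temperature, followed by SDS-PAGE and in-gel fluorescence scanning.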

SMILES: O=C(Oc1ccc([N+](=O)[O-])cc1)N1CCC(C(O)(c2ccc3c(c2)OCO3)c2ccc3c(c2)OCO3)CC1
- inhibition [1]: inactive
- inhibition (Mus musculus [2]): inactive
- inhibition (Mus musculus [3]): inactive
- inhibition (Mus musculus [4]): inactive
- inhibition (Mus musculus [5]): inactive
- inhibition (Mus musculus [6]): inactive
- Activity (Mus musculus [7]): inactive
- Activity (Mus musculus [8]): inactive
- inhibition (Mus musculus [9]): Active
- inhibition [10]: Active
